Assay results from ChEMBL document CHEMBL3588831, “Synthesis and in Vivo Evaluation of [123I]Melanin-Targeted Agents” (J Med Chem, 2015).

Test system: Mus musculus
Experiment: Biodistribution in eyes of C57BL/6J mouse bearing mouse B16F0 cells at 0.37 to 1.85 MBq, iv after 1 hr by gamma counting method
Format: ADME, organism-based, Eye
Conditions: in vivo; call rule not given here
Summary of the method: (§1)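 Female C57BL/6J mice (5−6 weeks), s.c. inoculated on left flank with 3 × 10^5 B16F0 cells in Ca2+/Mg2+-free PBS, used 11 days later (tumors 2−12 mm). Radiotracer given via tail vein in 100 μL (~0.37 MBq for 1−24 h, 1.85 MBq for 48 h). Organs dissected, weighed, γ-counted, decay corrected. Expressed as % ID/g against injected-dose dilutions. Mean ± SEM, n = 5.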

Row | Drug uptake [% ID/g] | SMILES
1 | 18.2 | O=C(CN1Cc2ccccc2C1=O)N1C[C@H]2CN(Cc3ccc([123I])cc3)C[C@H]2C1

Test system: Mus musculus
Experiment: Biodistribution in tumor of C57BL/6J mouse bearing mouse B16F0 cells at 0.37 to 1.85 MBq, iv after 16 hrs by gamma counting method
Format: ADME, organism-based
Conditions: in vivo
Summary of the method: as §1

Row | Drug uptake [% ID/g] | SMILES
2 | 11.6 | O=C(CN1Cc2ccccc2C1=O)N1C[C@H]2CN(Cc3ccc([123I])cc3)C[C@H]2C1

Test system: Liver
Experiment: Biodistribution in liver of C57BL/6J mouse bearing mouse B16F0 cells at 0.37 to 1.85 MBq, iv after 24 hrs by gamma counting method
Format: ADME, organism-based
Conditions: in vivo
Summary of the method: as §1

Row | Drug uptake [% ID/g] | SMILES
3 | 0.4 | O=C(CN1Cc2ccccc2C1=O)N1C[C@H]2CN(Cc3ccc([123I])cc3)C[C@H]2C1

Test system: Spleen
Experiment: Biodistribution in spleen of C57BL/6J mouse bearing mouse B16F0 cells at 0.37 to 1.85 MBq, iv after 16 hrs by gamma counting method
Format: ADME, organism-based
Conditions: in vivo
Summary of the method: as §1

Row | Drug uptake [% ID/g] | SMILES
4 | 0.2 | O=C(CN1Cc2ccccc2C1=O)N1C[C@H]2CN(Cc3ccc([123I])cc3)C[C@H]2C1

Test system: Mus musculus
Experiment: Biodistribution in eyes of C57BL/6J mouse bearing mouse B16F0 cells at 0.37 to 1.85 MBq, iv after 24 hrs by gamma counting method
Format: ADME, organism-based, Eye
Conditions: in vivo
Summary of the method: as §1

Row | Drug uptake [% ID/g] | SMILES
5 | 18.4 | O=C(CN1Cc2ccccc2C1=O)N1C[C@H]2CN(Cc3ccc([123I])cc3)C[C@H]2C1

Test system: Liver
Experiment: Biodistribution in liver of C57BL/6J mouse bearing mouse B16F0 cells at 0.37 to 1.85 MBq, iv after 6 hrs by gamma counting method
Format: ADME, organism-based
Conditions: in vivo
Summary of the method: as §1

Row | Drug uptake [% ID/g] | SMILES
6 | 3.1 | O=C(CN1Cc2ccccc2C1=O)N1C[C@H]2CN(Cc3ccc([123I])cc3)C[C@H]2C1

Test system: Kidney
Experiment: Biodistribution in kidney of C57BL/6J mouse bearing mouse B16F0 cells at 0.37 to 1.85 MBq, iv after 6 hrs by gamma counting method
Format: ADME, organism-based
Conditions: in vivo
Summary of the method: as §1

Row | Drug uptake [% ID/g] | SMILES
7 | 4.1 | O=C(CN1Cc2ccccc2C1=O)N1C[C@H]2CN(Cc3ccc([123I])cc3)C[C@H]2C1

Test system: Mus musculus
Experiment: Biodistribution in large gastrointestinal tract of C57BL/6J mouse bearing mouse B16F0 cells at 0.37 to 1.85 MBq, iv after 3 hrs by gamma counting method
Format: ADME, organism-based, Large intestine
Conditions: in vivo
Summary of the method: as §1

Row | Drug uptake [% ID/g] | SMILES
8 | 21.4 | O=C(CN1Cc2ccccc2C1=O)N1C[C@H]2CN(Cc3ccc([123I])cc3)C[C@H]2C1

Test system: Liver
Experiment: Biodistribution in liver of C57BL/6J mouse bearing mouse B16F0 cells at 0.37 to 1.85 MBq, iv after 48 hrs by gamma counting method
Format: ADME, organism-based
Conditions: in vivo
Summary of the method: as §1

Row | Drug uptake [% ID/g] | SMILES
9 | 0.2 | O=C(CN1Cc2ccccc2C1=O)N1C[C@H]2CN(Cc3ccc([123I])cc3)C[C@H]2C1

Test system: not listed separately
Experiment: Ratio of AUC in tumor to thyroid gland of C57BL/6J mouse bearing mouse B16F0 cells at 0.37 to 1.85 MBq, iv by gamma counting method
Format: ADME, organism-based
Conditions: in vivo
Summary of the method: (§2)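 Biodistribution in B16F0-bearing C57BL/6J mice given i.v. tail-vein tracer (~0.37 MBq for 1–24 h, 1.85 MBq for 48 h). Sacrifice at 1, 3, 6, 16, 24 and 48 h, then organs dissected, weighed and γ-counted as decay-corrected % ID/g. Tumor AUC divided by each organ AUC; mean of ratios ± SEM, n = 5.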

Row | Ratio | SMILES
10 | 6 | O=C(CN1Cc2ccccc2C1=O)N1C[C@H]2CN(Cc3ccc([123I])cc3)C[C@H]2C1

Test system: Mus musculus
Experiment: Biodistribution in tumor of C57BL/6J mouse bearing mouse B16F0 cells at 0.37 to 1.85 MBq, iv after 3 hrs by gamma counting method
Format: ADME, organism-based
Conditions: in vivo
Summary of the method: as §1

Row | Drug uptake [% ID/g] | SMILES
11 | 10.8 | O=C(CN1Cc2ccccc2C1=O)N1C[C@H]2CN(Cc3ccc([123I])cc3)C[C@H]2C1

Test system: Brain
Experiment: Drug distribution in brain of C57BL/6J mouse bearing mouse B16F0 cells at 18 to 20 MBq, iv measured over 72 hrs by SPECT imaging study
Format: ADME, organism-based
Conditions: in vivo
Summary of the method: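 Female C57BL/6J mice bearing s.c. B16F0 tumors (11 days growth) received 18−20 MBq in 100 μL via lateral tail vein (n = 3). Isoflurane anesthesia (5% induction, 2−2.5% maintenance) on a 37 °C heating pad. Planar γ-camera imaging at 10−60 min (5 min frames), 3 and 6 h, 24, 48 and 72 h. Radioactivity localization assessed visually.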

Row | Drug uptake | SMILES
12 | Not Active | O=C(CN1Cc2ccccc2C1=O)N1C[C@H]2CN(Cc3ccc([123I])cc3)C[C@H]2C1

Test system: Mus musculus
Experiment: Biodistribution in small gastrointestinal tract of C57BL/6J mouse bearing mouse B16F0 cells at 0.37 to 1.85 MBq, iv after 1 hr by gamma counting method
Format: ADME, organism-based, Small intestine
Conditions: in vivo
Summary of the method: as §1

Row | Drug uptake [% ID/g] | SMILES
13 | 21.4 | O=C(CN1Cc2ccccc2C1=O)N1C[C@H]2CN(Cc3ccc([123I])cc3)C[C@H]2C1

Test system: Mus musculus
Experiment: Biodistribution in tumor of C57BL/6J mouse bearing mouse B16F0 cells at 0.37 to 1.85 MBq, iv after 48 hrs by gamma counting method
Format: ADME, organism-based
Conditions: in vivo
Summary of the method: as §1

Row | Drug uptake [% ID/g] | SMILES
14 | 5 | O=C(CN1Cc2ccccc2C1=O)N1C[C@H]2CN(Cc3ccc([123I])cc3)C[C@H]2C1

Test system: Mus musculus
Experiment: Biodistribution in small gastrointestinal tract of C57BL/6J mouse bearing mouse B16F0 cells at 0.37 to 1.85 MBq, iv after 3 hrs by gamma counting method
Format: ADME, organism-based, Small intestine
Conditions: in vivo
Summary of the method: as §1

Row | Drug uptake [% ID/g] | SMILES
15 | 15.2 | O=C(CN1Cc2ccccc2C1=O)N1C[C@H]2CN(Cc3ccc([123I])cc3)C[C@H]2C1

Test system: Mus musculus
Experiment: Biodistribution in eyes of C57BL/6J mouse bearing mouse B16F0 cells at 0.37 to 1.85 MBq, iv after 16 hrs by gamma counting method
Format: ADME, organism-based, Eye
Conditions: in vivo
Summary of the method: as §1

Row | Drug uptake [% ID/g] | SMILES
16 | 22.1 | O=C(CN1Cc2ccccc2C1=O)N1C[C@H]2CN(Cc3ccc([123I])cc3)C[C@H]2C1

Test system: Mus musculus
Experiment: Biodistribution in thyroid gland of C57BL/6J mouse bearing mouse B16F0 cells at 0.37 to 1.85 MBq, iv after 1 hr by gamma counting method
Format: ADME, organism-based
Conditions: in vivo
Summary of the method: as §1

Row | Drug uptake [% ID/g] | SMILES
17 | 1.9 | O=C(CN1Cc2ccccc2C1=O)N1C[C@H]2CN(Cc3ccc([123I])cc3)C[C@H]2C1

Test system: Spleen
Experiment: Biodistribution in spleen of C57BL/6J mouse bearing mouse B16F0 cells at 0.37 to 1.85 MBq, iv after 6 hrs by gamma counting method
Format: ADME, organism-based
Conditions: in vivo
Summary of the method: as §1

Row | Drug uptake [% ID/g] | SMILES
18 | 0.4 | O=C(CN1Cc2ccccc2C1=O)N1C[C@H]2CN(Cc3ccc([123I])cc3)C[C@H]2C1

Test system: Spleen
Experiment: Biodistribution in spleen of C57BL/6J mouse bearing mouse B16F0 cells at 0.37 to 1.85 MBq, iv after 48 hrs by gamma counting method
Format: ADME, organism-based
Conditions: in vivo
Summary of the method: as §1

Row | Drug uptake [% ID/g] | SMILES
19 | 0.09 | O=C(CN1Cc2ccccc2C1=O)N1C[C@H]2CN(Cc3ccc([123I])cc3)C[C@H]2C1

Test system: Liver
Experiment: Biodistribution in liver of C57BL/6J mouse bearing mouse B16F0 cells at 0.37 to 1.85 MBq, iv after 3 hrs by gamma counting method
Format: ADME, organism-based
Conditions: in vivo
Summary of the method: as §1

Row | Drug uptake [% ID/g] | SMILES
20 | 5.6 | O=C(CN1Cc2ccccc2C1=O)N1C[C@H]2CN(Cc3ccc([123I])cc3)C[C@H]2C1

Test system: Mus musculus
Experiment: Biodistribution in large gastrointestinal tract of C57BL/6J mouse bearing mouse B16F0 cells at 0.37 to 1.85 MBq, iv after 6 hrs by gamma counting method
Format: ADME, organism-based
Conditions: in vivo
Summary of the method: as §1

Row | Drug uptake [% ID/g] | SMILES
21 | 23.1 | O=C(CN1Cc2ccccc2C1=O)N1C[C@H]2CN(Cc3ccc([123I])cc3)C[C@H]2C1

Test system: Mus musculus
Experiment: Whole body clearance in C57BL/6J mouse bearing mouse B16F0 cells at 0.37 to 1.85 MBq, iv after 16 hrs by gamma counting method
Format: ADME, organism-based
Conditions: in vivo

Row | CL [%] | SMILES
22 | > 98 | O=C(CN1Cc2ccccc2C1=O)N1C[C@H]2CN(Cc3ccc([123I])cc3)C[C@H]2C1

Test system: Mus musculus
Experiment: Biodistribution in large gastrointestinal tract of C57BL/6J mouse bearing mouse B16F0 cells at 0.37 to 1.85 MBq, iv after 16 hrs by gamma counting method
Format: ADME, organism-based, Large intestine
Conditions: in vivo
Summary of the method: as §1

Row | Drug uptake [% ID/g] | SMILES
23 | 1.4 | O=C(CN1Cc2ccccc2C1=O)N1C[C@H]2CN(Cc3ccc([123I])cc3)C[C@H]2C1

Test system: Mus musculus
Experiment: Biodistribution in tumor of C57BL/6J mouse bearing mouse B16F0 cells at 0.37 to 1.85 MBq, iv after 6 hrs by gamma counting method
Format: ADME, organism-based
Conditions: in vivo
Summary of the method: as §1

Row | Drug uptake [% ID/g] | SMILES
24 | 10.4 | O=C(CN1Cc2ccccc2C1=O)N1C[C@H]2CN(Cc3ccc([123I])cc3)C[C@H]2C1

Test system: not listed separately
Experiment: Ratio of AUC in tumor to eyes of C57BL/6J mouse bearing mouse B16F0 cells at 0.37 to 1.85 MBq, iv by gamma counting method
Format: ADME, organism-based
Conditions: in vivo
Summary of the method: as §2

Row | Ratio | SMILES
25 | 0.42 | O=C(CN1Cc2ccccc2C1=O)N1C[C@H]2CN(Cc3ccc([123I])cc3)C[C@H]2C1

Test system: Mus musculus
Experiment: Biodistribution in large gastrointestinal tract of C57BL/6J mouse bearing mouse B16F0 cells at 0.37 to 1.85 MBq, iv after 1 hr by gamma counting method
Format: ADME, organism-based, Large intestine
Conditions: in vivo
Summary of the method: as §1

Row | Drug uptake [% ID/g] | SMILES
26 | 3.5 | O=C(CN1Cc2ccccc2C1=O)N1C[C@H]2CN(Cc3ccc([123I])cc3)C[C@H]2C1

Test system: Spleen
Experiment: Biodistribution in spleen of C57BL/6J mouse bearing mouse B16F0 cells at 0.37 to 1.85 MBq, iv after 3 hrs by gamma counting method
Format: ADME, organism-based
Conditions: in vivo
Summary of the method: as §1

Row | Drug uptake [% ID/g] | SMILES
27 | 0.5 | O=C(CN1Cc2ccccc2C1=O)N1C[C@H]2CN(Cc3ccc([123I])cc3)C[C@H]2C1

Test system: Liver
Experiment: Biodistribution in liver of C57BL/6J mouse bearing mouse B16F0 cells at 0.37 to 1.85 MBq, iv after 1 hr by gamma counting method
Format: ADME, organism-based
Conditions: in vivo
Summary of the method: as §1

Row | Drug uptake [% ID/g] | SMILES
28 | 12.3 | O=C(CN1Cc2ccccc2C1=O)N1C[C@H]2CN(Cc3ccc([123I])cc3)C[C@H]2C1

Test system: not listed separately
Experiment: Stability in urine of C57BL/6J mouse bearing mouse B16F0 cells assessed as drug degradation at 0.37 to 1.85 MBq, iv after 24 hrs by radio-HPLC and radio-TLC method
Format: ADME, organism-based
Conditions: in vivo, in the assay text read “20 MBq” for “0.37 to 1.85 MBq”
Summary of the method: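 Tumor-bearing C57BL/6J mice were sampled 3 and 24 h after i.v. tracer. Tissue was sonicated in CH3CN/water (3:2) with cold iodo standard and KI, then centrifuged. Urine was diluted and spiked; plasma was spiked, with CH3CN precipitation for TLC. Intact fraction came from silica radio-TLC (spot matching standard Rf) and radio-HPLC with precolumn/C18 column switching.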

Row | Stability | SMILES
29 | Unstable | O=C(CN1Cc2ccccc2C1=O)N1C[C@H]2CN(Cc3ccc([123I])cc3)C[C@H]2C1
